Reference: publication PMC5532717 (ACS Central Science, 2017)

Tests used:
Format in all cases: biochemical
[1] = biological target: T1, human β-glucosidase GBA1 (Homo sapiens, UniProt P04062, R534H); assay: In vitro apparent IC50, recombinant GBA1
T1 sequence (P04062 40-536 R534H): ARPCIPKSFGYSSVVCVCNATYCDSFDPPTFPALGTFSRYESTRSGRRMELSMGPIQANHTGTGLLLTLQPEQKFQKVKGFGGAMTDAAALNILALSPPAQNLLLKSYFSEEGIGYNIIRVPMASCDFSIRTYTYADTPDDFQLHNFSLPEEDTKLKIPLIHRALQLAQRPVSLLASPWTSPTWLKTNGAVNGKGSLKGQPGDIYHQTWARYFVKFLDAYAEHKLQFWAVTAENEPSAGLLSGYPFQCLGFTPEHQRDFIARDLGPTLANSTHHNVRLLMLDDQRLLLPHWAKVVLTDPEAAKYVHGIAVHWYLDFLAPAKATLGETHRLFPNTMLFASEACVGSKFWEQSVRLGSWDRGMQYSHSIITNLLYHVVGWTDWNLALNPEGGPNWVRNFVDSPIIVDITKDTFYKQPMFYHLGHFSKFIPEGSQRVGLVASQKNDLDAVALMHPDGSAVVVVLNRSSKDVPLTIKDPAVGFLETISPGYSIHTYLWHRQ
Procedure, shortened: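 Recombinant human GBA1 (Cerezyme) preincubated with a range of test compound concentrations for 30 min at 37 °C, then added to 4-MU-Glc substrate mixture to measure residual activity. Reaction quenched with 1 M NaOH–glycine (pH 10.3); 4-MU fluorescence read at λEX 366 / λEM 445 nm. Apparent IC50 is the mean of three technical replicates.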

[2] = biological target: T2, GBA2 (Homo sapiens, UniProt Q9HCG7); assay: In vitro apparent IC50, GBA2 overexpressing HEK293T lysate, 4-MU-β-Glc
T2 sequence (Q9HCG7 1-927): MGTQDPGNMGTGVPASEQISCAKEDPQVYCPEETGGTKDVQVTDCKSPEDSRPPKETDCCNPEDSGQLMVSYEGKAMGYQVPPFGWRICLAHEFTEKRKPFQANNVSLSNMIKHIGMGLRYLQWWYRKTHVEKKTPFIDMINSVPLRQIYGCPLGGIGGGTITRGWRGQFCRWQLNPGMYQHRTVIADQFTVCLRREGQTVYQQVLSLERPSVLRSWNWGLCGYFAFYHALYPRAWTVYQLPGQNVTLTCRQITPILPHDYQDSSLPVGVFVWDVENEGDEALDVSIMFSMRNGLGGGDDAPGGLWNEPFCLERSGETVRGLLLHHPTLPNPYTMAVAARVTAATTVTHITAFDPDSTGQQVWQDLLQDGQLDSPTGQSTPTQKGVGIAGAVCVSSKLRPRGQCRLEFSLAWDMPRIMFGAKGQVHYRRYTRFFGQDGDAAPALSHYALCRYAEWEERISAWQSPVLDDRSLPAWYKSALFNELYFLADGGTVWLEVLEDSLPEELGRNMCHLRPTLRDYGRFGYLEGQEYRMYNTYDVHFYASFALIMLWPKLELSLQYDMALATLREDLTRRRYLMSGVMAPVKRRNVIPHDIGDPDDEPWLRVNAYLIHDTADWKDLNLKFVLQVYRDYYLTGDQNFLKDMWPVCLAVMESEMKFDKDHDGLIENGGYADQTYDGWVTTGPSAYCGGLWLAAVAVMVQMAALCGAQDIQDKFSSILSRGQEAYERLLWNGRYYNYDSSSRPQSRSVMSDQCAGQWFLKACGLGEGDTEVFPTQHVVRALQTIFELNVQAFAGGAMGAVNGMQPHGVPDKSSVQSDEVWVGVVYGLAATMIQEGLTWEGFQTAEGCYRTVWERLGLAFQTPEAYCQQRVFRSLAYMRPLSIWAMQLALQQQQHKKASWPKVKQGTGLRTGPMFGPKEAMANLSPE
Procedure, shortened: (§1)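 The enzyme source was GBA2-overexpressing HEK293T lysate or recombinant human GAA. It was preincubated 30 min at 37 °C with a range of test compound concentrations, then transferred into 4-MU glucoside substrate mixture to measure residual activity. Quenched with 1 M NaOH–glycine pH 10.3; 4-MU fluorescence at λex 366/λem 445 nm. Apparent IC50 is the mean of three technical replicates.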

[3] = biological target: T3, human α-glucosidase GAA (Homo sapiens, UniProt P10253); assay: In vitro apparent IC50, recombinant GAA
Procedure, shortened: as §1

[4] = biological target: T1, human β-glucosidase GBA1; assay: Inhibition kinetics, recombinant GBA1, 2,4-DNP-β-Glc; conditions: irreversible inhibition, 37 °C, pH 5.2
Procedure, shortened: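 Recombinant human GBA1 preincubated with test compound for 0.5–8 min (fast inhibitors) or 0.5–360 min (slow), then added to 2,4-DNP-Glc. Residual rate taken from 400 nm absorbance versus a no-inhibitor control. kobs is the slope of −ln V/V0 versus time; kinact and KI come from a hyperbolic fit of kobs versus [I]. For fast inhibition (>50% after 30 s), kinact/KI is the linear slope at [I] ≪ KI.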

[5] = biological target: T3, human α-glucosidase GAA; assay: Inhibition kinetics, recombinant GAA, 2,4-DNP-α-Glc

OC[C@@H]1[C@@H](O)[C@H](O)[C@@H](O)[C@@H]2O[C@H]12 [Compound 1, cyclophellitol, reference compound]
IC50 [1]: 165 ± 4 nM | IC50 [2]: 139 ± 60 nM | IC50 [3]: > 100000 nM | β-glucosidase GBA1 kinact [4]: 0.72 min^–1 | Ki [5]: > 500000 nM
